Hits are enriched below; roughly 2.3% of the tested compounds scored in any of these assays.
CRFR2-BP antag: blocks CRF-induced signaling of the CRF-BP/CRF-R2 complex; HEK293 CRF-R2/CRF-BP, CRF-induced calcium fluorescence; inhibition, % at 11.8 µM; 350,000 tested, 0.59% active;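 active = inhibition of the ligand-induced calcium signal above about 50% at the single tested concentration, limit read from the data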
CRFBP-R2 agonist: CRF-BP/CRF-R2 complex agonism | HEK293 CRF-R2/CRF-BP, calcium dye fluorescence (FLIPR); percent of saturating CRF peptide response | activation, % at 13.2 µM | 350,000 tested, 0.46% active;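 active = activation of at least 50%, plus an integration ratio under a set limit after plate pattern correction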
HNF4A DNA FP: change in binding of human HNF4 alpha to DNA; P41235; HNF4a-FITC DNA binding, fluorescence polarization, 1 h; activity change, % at 10 µM; 360,000 tested, 0.3% active; AID 1224865; in the data active = activity change above about 30%, passing the limit was not always enough
Rpn11 block: inhibitors of human proteasome Rpn11 | O00487 | human 26S proteasome, Ub4-pepOG fluorescence polarization; 20S core pre-blocked with epoxomicin | calls only at 20 µM | 360,000 tested, 0.59% active | AID 588493;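 active = inhibition at 20 µM, scaled to each plate's controls, above about 33%, limit read from the data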
Target sequence (O00487 whole entry, looked up): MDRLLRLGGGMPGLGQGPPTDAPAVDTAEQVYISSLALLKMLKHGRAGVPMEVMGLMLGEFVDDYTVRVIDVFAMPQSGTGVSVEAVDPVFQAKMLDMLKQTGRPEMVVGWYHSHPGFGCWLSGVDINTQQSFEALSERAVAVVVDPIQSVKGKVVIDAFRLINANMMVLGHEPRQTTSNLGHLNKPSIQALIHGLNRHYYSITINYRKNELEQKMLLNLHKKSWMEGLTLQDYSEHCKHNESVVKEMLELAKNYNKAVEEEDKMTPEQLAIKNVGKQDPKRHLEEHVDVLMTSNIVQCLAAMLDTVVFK
CSN deneddyl inh: inhibitors of human CSN-mediated cullin deneddylation; Purified CSN, SCF-Nedd8-OG deneddylation, fluorescence polarization; inhibition, % at 12.5 µM; 360,000 tested, 0.38% active; AID 651999; Q92905;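 active = pattern-corrected inhibition above about 35%, with an unprinted fluorescence ratio check between 0.5 and 1.5, limit read from the data, passing the limit was not always enough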
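Test system: Human Csn5 produced in HEK293T cells | Compound: 12.5 µM single point | Times: 90 min, room temperature | Signal: Fluorescence polarization readout | Read-out basis: % inhibition of substrate cleavage by Csn5 | Controls: no-enzyme wells high, enzyme-with-substrate wells low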
TPT1 inh: inhibitors of Candida albicans tRNA 2'-phosphotransferase TPT1; inhibition, % at 5 µM; recombinant caTPT1, FP RNA substrate dephosphorylation; 300,000 tested, 0.81% active;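 active = inhibition above the mean of all tested compounds plus 3 SD, set per screening campaign, cut at about 24% in these data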
caTPT1 confirm: TPT1 (C. albicans) inhibition, confirmation; shares compounds with TPT1 inh; inhibition, % at 5 µM; AID 2149; recombinant caTPT1, fluorescence polarization, RNase T1 coupled; 2,400 tested, 74% active;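 active = inhibition above the primary screen limit, the mean inhibition of all tested compounds plus 3 SD, cut at about 25% in these data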
RNase T1 counter: blocks Aspergillus oryzae RNase T1, a TPT1 counter-screen | shares compounds with TPT1 inh | AID 2153 | inhibition, % at 5 µM | 2,400 tested, 83% active | RNase T1 cleavage, fluorescence polarization, 1536-well;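 active = inhibition above the solvent-only control well mean plus 3 SD, limit set per screening run, cut at about 23% in these data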;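 note: inhibitors block cleavage so intact labeled substrate keeps polarization high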
Target sequence (P00651 whole entry, looked up): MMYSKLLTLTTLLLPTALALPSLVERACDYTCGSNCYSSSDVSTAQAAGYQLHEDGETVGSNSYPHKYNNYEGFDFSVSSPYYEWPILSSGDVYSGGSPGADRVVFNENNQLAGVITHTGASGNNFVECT
Rpn11 inh conf: confirmation of human proteasome Rpn11 inhibitors; shares compounds with Rpn11 block; purified human 26S proteasome, Ub4-pepOG fluorescence polarization; proteasome pretreated with epoxomicin; inhibition, % at 20 µM; 1,900 tested, 29% active; AID 602318
MMP-2 inh: blocks human MMP-2, flagging nonselective RPN11 hits | shares compounds with Rpn11 block | recombinant MMP-2, FRET peptide cleavage fluorescence | inhibition, % at 20 µM | 1,900 tested, 4% active;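 note: human MMP-2 activated beforehand with APMA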
Thrombin inh: counter-screen for RPN11 inhibitors: inhibition of bovine thrombin. shares compounds with Rpn11 block. bovine thrombin cleavage of Ub4-pepOG, fluorescence polarization. inhibition, % at 20 µM. 1,900 tested, 13% active;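 active = mean inhibition at least 40% at 20 µM, or signal 3 deviations below plate average, so some actives read negative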
Each line names hits and unclear results; the compound was inactive in the other large screens (follow-up assays come after a bar, where shown); ! = a repeat was not active. Cut-off read from the data, not from the text of the source, unless noted: active = inhibition above about 40%; inactive = the rest.

Cc1ccc(-c2ccc(/C=C3\SC(N4CCOCC4)=NC3=O)o2)cc1	HNF4A DNA FP 50.5, Rpn11 block active, TPT1 inh 47.5 | caTPT1 confirm 52.2 | RNase T1 counter 62.5 | Rpn11 inh conf 47.9 | MMP-2 inh inactive | Thrombin inh inactive
CCC(C)NC(=O)Cn1cnc2sc(C)c(S(=O)(=O)N3CCN(c4ccccc4OC)CC3)c2c1=O (stereo unspecified)	none
COc1ccc(/C=C2\Oc3cc(OCC(=O)N4CCC[C@H]4CO)ccc3C2=O)c(OC)c1	Rpn11 block active, TPT1 inh 65 | caTPT1 confirm 85 | RNase T1 counter 93 | Rpn11 inh conf 73 | MMP-2 inh inactive | Thrombin inh 62
O=C(OCCN1C(=O)c2ccccc2C1=O)c1cc(=O)[nH]c2ccccc12	none
O=C(COC(=O)c1cc(-c2ccccn2)nc2ccccc12)Nc1ncc(C(F)(F)F)cc1Cl	none
N#Cc1ccc(-c2cccnc2)nc1SCC(=O)Nc1sc2c(c1C#N)CCC2	Rpn11 block active, TPT1 inh 46 | caTPT1 confirm inactive | RNase T1 counter 29 | Rpn11 inh conf inactive | MMP-2 inh inactive | Thrombin inh inactive
CCN=c1scc(-c2ccc3c(c2)NC(=O)CO3)n1N=C1CCCC1	Rpn11 block active!, TPT1 inh 42.9 | caTPT1 confirm 38.6 | RNase T1 counter 50.4 | Rpn11 inh conf inactive | MMP-2 inh inactive | Thrombin inh inactive
COc1ccc(N=Cc2oc3ccc4ccccc4c3c2O)cc1	Rpn11 block active, TPT1 inh 114 | caTPT1 confirm 71 | RNase T1 counter 75 | Rpn11 inh conf 60 | MMP-2 inh inactive | Thrombin inh inactive
Cc1nc(C)n(CC(=O)c2ccc(Cl)cc2Cl)n1	none
O=C(O)CCN1C(=O)/C(=C/c2ccc(-c3nc4ccccc4s3)o2)SC1=S	HNF4A DNA FP 59.9, Rpn11 block active, TPT1 inh 30.6 | caTPT1 confirm 46.3 | RNase T1 counter 66.3 | Rpn11 inh conf 172.8 | MMP-2 inh inactive | Thrombin inh inactive
CN1C=CC=C/C1=C1/N=C(c2ccccc2)OC1=O	none
C=CCc1c(C)nc(-c2ccccc2)nc1Nc1ccccc1O	Rpn11 block active, TPT1 inh 25 | caTPT1 confirm 40 | RNase T1 counter 52 | Rpn11 inh conf inactive | MMP-2 inh inactive | Thrombin inh inactive
COc1ccc(/C=C2\SC(=S)N(CCCC(=O)Nc3ccccc3C(=O)O)C2=O)cc1OC	Rpn11 block active, TPT1 inh 39 | caTPT1 confirm 70 | RNase T1 counter 77 | Rpn11 inh conf 88 | MMP-2 inh inactive | Thrombin inh 81
CC(=O)NC(c1cccc(F)c1)c1nc(-c2ccc(C)c(C)c2)cs1 (stereo unspecified)	none (no result: CRFR2-BP antag, CRFBP-R2 agonist, TPT1 inh)
O=C(NCCc1c[nH]c2ccccc12)c1cccnc1	none
CC(C)(C)n1nnnc1C(c1cccc(C#N)c1)N1CCCCCC1 (stereo unspecified)	none
Cc1ccc2sc(N(CCN(C)C)C(=O)c3ccc(S(=O)(=O)N4CC(C)OC(C)C4)cc3)nc2c1C (stereo unspecified)	none
O=C(NCCCN1CCOCC1)C(=O)N/N=C/c1ccccc1Cl	none
Cc1ccc(O)c(C(=O)c2cc(C#N)c(=O)n(CC3CCCO3)c2)c1 (stereo unspecified)	none
CN(C)c1ccc(/C=C(/NC(=O)c2ccccc2)C(=O)N2CCCC2)cc1	Rpn11 block active, CSN deneddyl inh 38, TPT1 inh 60 | caTPT1 confirm 35 | RNase T1 counter 44 | Rpn11 inh conf inactive | MMP-2 inh inactive | Thrombin inh inactive
Cc1ccccc1N=Cc1cc2c(cc1O)OC(N)=C(C#N)C2c1ccccc1 (stereo unspecified)	Rpn11 block active, TPT1 inh 53.0 | caTPT1 confirm 72.6 | RNase T1 counter 81.6 | Rpn11 inh conf 95.8 | MMP-2 inh inactive | Thrombin inh 93.2
Cn1c(N)nc2ccccc2c1=O	none
CCn1c(=O)c(C(=O)NCc2ccccc2Cl)c(O)c2ccccc21	none (no result: TPT1 inh)
COC(=O)c1c(-c2ccc(F)cc2)csc1NC(=O)C1CCCO1 (stereo unspecified)	none
COc1cccc(C(=O)NN2CC(O)=C(c3nc4ccccc4n3C)C2=N)c1	none (no result: CRFR2-BP antag, CRFBP-R2 agonist, HNF4A DNA FP, Rpn11 block, CSN deneddyl inh)
N#Cc1c(-c2cccs2)nc(SCC(=O)c2cccs2)[nH]c1=O	Rpn11 block active, TPT1 inh 39.8 | caTPT1 confirm inactive | RNase T1 counter 29.7 | Rpn11 inh conf 68.4 | MMP-2 inh inactive | Thrombin inh 44.1
Cc1ccc(N=C2NC(=O)/C(=C/c3cccs3)S2)cc1C	Rpn11 block active, TPT1 inh 30.4 | caTPT1 confirm 46.1 | RNase T1 counter 59.2 | Rpn11 inh conf 63.6 | MMP-2 inh inactive | Thrombin inh inactive
CCN(CC)CCNC(=O)c1c(O)c2c([nH]c1=O)CCCC2	none
CNC(=O)CN(c1cc(OCCOC)c(Cl)cc1Cl)S(=O)(=O)c1ccccc1	none
O=C1C(NS(=O)(=O)c2ccc(Br)cc2)=C(N2CCCCC2)C(=O)c2ccccc21	none
CCC1=[N+](CC(=O)c2ccc(C)cc2)CCn2cccc21	Rpn11 block active, TPT1 inh 60.7 | caTPT1 confirm inactive | RNase T1 counter inactive | Rpn11 inh conf inactive | MMP-2 inh inactive | Thrombin inh inactive
NC(=O)N/N=C/c1cc(F)cc(F)c1	none
CN1/C(=C/C(=S)NC(=O)C2CCC2)C(C)(C)c2ccccc21	Rpn11 block active, TPT1 inh 51 | caTPT1 confirm inactive | RNase T1 counter inactive | Rpn11 inh conf inactive | MMP-2 inh inactive | Thrombin inh inactive
Nn1c(SCC(=O)Nc2ccc(F)cc2F)nnc1C1CCCCC1	none
COC(=O)c1ccccc1NC(=O)CSc1nc2ncccc2[nH]1	none
COc1ccc(N=NC2=C(O)CC(C)(C)CC2=O)c(OC)c1	HNF4A DNA FP 51, Rpn11 block active, TPT1 inh 60 | caTPT1 confirm 61 | RNase T1 counter 75 | Rpn11 inh conf 88 | MMP-2 inh inactive | Thrombin inh 69

Source: PubChem BioAssay (several laboratories)
